Assay outcomes as filed in PubChem BioAssay.
A selection: hits, their analogues and other compounds. The true share with any hit is near 3.1%.
Fh CTSL1 inh: blocks F. hepatica cathepsin L1 in PFM18AAP counter-screen; recombinant F. hepatica cathepsin L1, Z-Leu-Arg-MCA fluorescence; AID 1906; inhibition, % at 5.96 µM; 300,000 compounds, 0.49% hits;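 active = inhibition above the mean of all tested compounds plus 3 SD, set per screening campaign, cut at about 17% in these data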
PP5 inh: PP5 (human) phosphatase inhibition | AID 1987 | P53041 | 320,000 compounds, 0.18% hits | inhibition, % at 6.7 µM | purified PP5c, OMFP substrate fluorescence;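 active = inhibition above the campaign's mean inhibition across all tested compounds plus 3 SD, cut at about 9.5% in these data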
NadD block: blocks S. aureus nicotinate mononucleotide adenylyltransferase | AID 602399 | 360,000 compounds, 0.78% hits | inhibition, % at 20 µM | purified NadD enzyme, colorimetric absorbance read-out; in the data active = inhibition above about 26%
core dimer inh: HCV core protein dimerization inhibition; inhibition, % at 5 µM; 300,000 compounds, 0.33% hits; TR-FRET GST/Flag-core106 dimerization, 1536-well; AID 1899;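 active = inhibition above the mean of all tested compounds plus 3 SD, set per screening campaign, cut at about 45% in these data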
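Assay system: tagged HCV core106 pair (GST and Flag); medium: KF-containing HEPES buffer, pH 7.45, DTT, CHAPS, BSA; also added: Eu donor and XL665 acceptor anti-tag antibodies; dosing: 5 µM single dose; timing: compound-protein-antibody incubation 4 h at 22.5 °C; signal: TR-FRET 671 and 617 nm emission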
Myeloid diff MLP: myeloid differentiation induction | ER-HoxA9 myeloid progenitors, lysozyme-GFP differentiation, flow cytometry | calls only at 10 µM | 360,000 compounds, 1% hits | AID 624256;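 active = normalized GFP-positive differentiation at or above the plate's own cutoff, the solvent-only control mean plus 3 SD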;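 note: cells exposed to compound for four days before flow analysis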
PP1 counter: blocks human PP1-alpha phosphatase, a PP5 counter-screen; purified PP1alpha, OMFP fluorescence; inhibition, % at 6.7 µM; 320,000 compounds, 0.9% hits; AID 2235;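 active = inhibition above the mean inhibition of all tested compounds plus 3 SD, computed separately for each screening campaign, cut at about 15% in these data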
Target sequence (P62136 whole entry, looked up): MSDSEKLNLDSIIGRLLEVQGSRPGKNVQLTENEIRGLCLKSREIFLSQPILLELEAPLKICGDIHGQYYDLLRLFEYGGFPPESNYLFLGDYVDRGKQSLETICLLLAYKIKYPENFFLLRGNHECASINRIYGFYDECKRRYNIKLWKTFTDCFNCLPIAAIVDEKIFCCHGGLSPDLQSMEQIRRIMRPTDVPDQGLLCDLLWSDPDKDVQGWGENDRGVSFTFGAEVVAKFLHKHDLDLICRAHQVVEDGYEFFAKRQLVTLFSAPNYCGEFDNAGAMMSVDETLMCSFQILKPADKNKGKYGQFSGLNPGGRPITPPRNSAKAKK
A number is an active result; – = inactive; ? = inconclusive; · = no result given; + = active, no number.

SMILES | Fh CTSL1 inh | PP5 inh | NadD block | core dimer inh | Myeloid diff MLP | PP1 counter
CC(C)(C)C(=O)N1CCN(c2ccnc3cc(Cl)ccc23)CC1 | – | – | – | – | – | –
O=c1oc2cc(O)ccc2cc1-c1nc2c(s1)CCc1ccccc1-2 | – | – | – | – | + | –
CCOC(=O)C(NC(=O)Nc1ccccc1)(OCC)C(F)(F)F (centres undefined) | – | – | – | – | – | –
C=CCn1c(C)c(/C=C/c2cc[n+](C)cc2)c2ccccc21 | – | – | – | – | + | –
O=S(=O)(Nc1ccc(N=Nc2ccc(O)c3ccccc23)cc1)c1ccccc1 | – | – | – | – | – | –
O=[N+]([O-])c1ccc(-n2nnnc2-c2ccccc2)c([N+](=O)[O-])c1 | 20.4 | – | – | – | ? | –
CCOC(=O)c1c(NC(=O)CSc2nc3ccccc3s2)sc(C)c1C | – | – | – | – | + | –
O=C(NCc1ccccc1Br)c1cccc2c1C(=O)c1ccc(N3CCC(Cc4ccccc4)CC3)cc1S2(=O)=O | · | · | 33 | · | + | ·
Cn1nnc2c(C(N)=O)ncn2c1=O | – | – | – | – | + | –
COc1cccc(N=Nc2c(N)[nH]n3c(=O)c4c(nc23)CCCC4)c1 | – | – | – | – | – | 17
COC(=O)c1ccc2c(c1)C(C)(C)C(/C=C/c1ccc(O)cc1)=[N+]2C | – | – | – | – | · | 17
CNCc1cc(C)n(-c2cc(S(=O)(=O)N3CCOCC3)ccc2N2CCCC2)c1C | · | · | – | · | – | ·
Cc1cc(C(=O)Nc2ccc(Br)cc2)cs1 | – | – | – | – | – | –
Cc1cccc2nc(CNC(=O)CC3C(=O)NCCN3Cc3cccc(F)c3)cn12 (centres undefined) | – | – | – | – | – | –
COc1ccc2[nH]cc(/C=C/c3cc[n+](C)cc3)c2c1 | – | – | – | – | + | –
O=C(CSc1cccc(C(F)(F)F)c1)Nc1ccc(N2CCOCC2)cc1 | · | · | – | · | – | ·
COc1ccccc1N1CCN(c2cc(=O)n(Cc3ccc(F)cc3)c(=O)[nH]2)CC1 | – | – | – | – | + | –
CC1(C)NC(=S)NC1=S | · | · | – | · | – | ·
CSc1c(C#N)c(N)c(C#N)c2c1COC(C)(C)C2 | 17 | – | – | – | – | –
CC(C)(C)n1nc2c(c1NC(=O)c1ccc(Cl)c([N+](=O)[O-])c1)CS(=O)(=O)C2 | – | – | – | – | ? | –
CCOC(=O)c1ccc(NC2=CC(=O)C(=O)c3ccccc32)cc1 | – | – | 46.6 | – | ? | –
NC(=O)CSC1=N/C(=C\c2ccco2)C(=O)N1c1ccc(OC(F)F)cc1 | – | – | – | – | – | –
COc1cc2c(cc1OC)CN(C(=O)c1cc(C3CC3)nn1-c1ccccc1)CC2 | · | – | – | · | – | –
O=C(Cn1cnc2sc(-c3ccccc3)cc2c1=O)NCc1ccccc1 | – | – | – | – | – | 15
Cc1cc(C)c2nc(-c3ccccc3)ccc2c1 | · | · | – | · | – | ·
SMILES | Fh CTSL1 inh | PP5 inh | NadD block | core dimer inh | Myeloid diff MLP | PP1 counter
COc1cc(Cl)ccc1OCc1cc(C(=O)N(C)Cc2cccc3cnccc23)no1 | – | – | – | – | – | –
C[C@H]1CN([C@@H](C)CO)C(=O)c2cc(NC(=O)c3ccncc3)ccc2O[C@H]1CN(C)Cc1ccc(C(=O)O)cc1 | · | · | – | · | – | ·
N#CCc1ccc(Oc2ncc(C(F)(F)F)cc2Cl)cc1 | – | – | – | – | – | –
O=C(/C=C/c1ccc(Br)cc1)NC1CCCCCC1 | – | – | – | 102 | – | –
CN(C)c1ccc(/C=C(/C#N)C(=O)Nc2nc3c(s2)CCN(Cc2ccccc2)C3)cc1 | · | · | 57 | · | + | ·
O=C(/C=C/c1cccs1)c1ccco1 | · | · | – | · | – | ·
CCc1cccc(C)c1NC(=O)CSc1nc2ccc(N3C(=O)c4ccccc4C3=O)cc2s1 | – | – | – | 47.1 | – | –
Cc1ccc(NC(=O)CN2C(=O)N/C(=C/c3cccn3-c3ccc(C(=O)O)cc3)C2=O)cc1 | – | – | – | – | – | –
Cc1cccc(C2(c3cccc(C)c3)OC(=O)c3ccccc32)c1 | – | – | – | – | + | –
CCN(CC)C(=O)Cn1cc(S(=O)(=O)CC(=O)NCCc2ccccc2)c2ccccc21 | – | – | – | – | – | –
Cc1ccccc1CSc1nnc(-c2ccco2)n1Cc1ccco1 | – | – | – | – | + | –
Cc1cc2ccccn2c1C(=O)c1ccc(N/N=C/c2ccc(C(=O)O)cc2)c([N+](=O)[O-])c1 | · | · | – | · | – | ·
O=C(COC(=O)CNC(=O)C1CCCCC1)Nc1ccc(F)c([N+](=O)[O-])c1 | · | · | – | · | – | ·
CCN(CC)C(=O)CSc1nnc([C@@H](N)Cc2ccccc2)o1 | 44 | – | – | – | – | –
